# Published values collected from several papers.
# Matrix: Caco-2
SMILES,conditions,Papp B→A [nm/s]
COc1ccc([C@@H]2CC(=O)c3c(O)cc(O)cc3O2)cc1O,"100 µg/mL, 2 h",214
N#Cc1ccc(C[C@H](Nc2ncc(-c3ccc(F)cc3)o2)C(=O)N2CCc3ccccc32)cc1,"100 µM, 2 h",2000
CC(C)c1nc(N(C)S(C)(=O)=O)nc(-c2ccc(F)cc2)c1/C=C/[C@@H](O)C[C@@H](O)CC(=O)O,"5 µM, 2 h",146
N#C[C@@]1(c2ccc3c(N)ncnn23)O[C@H](CO)[C@@H](O)[C@H]1O,"10 µM, 2 h",254
Cc1cc(C)c(CNC(=O)c2cc(Cl)c3c(c2C)O[C@@](C)([C@H]2CC[C@H](N(C)C)CC2)O3)c(=O)[nH]1,30 µM,190
C[C@H]1O[C@@H](O[C@H]2[C@@H](O)C[C@H](O[C@H]3[C@@H](O)C[C@H](O[C@H]4CC[C@@]5(C)[C@H](CC[C@@H]6[C@@H]5C[C@@H](O)[C@]5(C)[C@@H](C7=CC(=O)OC7)CC[C@]65O)C4)O[C@@H]3C)O[C@@H]2C)C[C@H](O)[C@@H]1O,"5 µM, 2 h",179
O=c1cc(-c2ccccc2)oc2cc(O)c(O)c(O)c12,"100 µg/mL, 2 h",27.6
N#Cc1ccc(C[C@H](NC(=O)c2cc3cc(F)ccc3[nH]2)C(=O)N2CCc3ccccc32)cc1,"100 µM, 2 h",3860
CC[C@]1(O)C[C@@H]2CN(CCc3c([nH]c4ccccc34)[C@@](C(=O)OC)(c3cc4c(cc3OC)N(C)[C@H]3[C@@](O)(C(=O)OC)[C@H](OC(C)=O)[C@]5(CC)C=CCN6CC[C@]43[C@@H]65)C2)C1,"10 µM, 2 h",229
O=c1c(-c2ccc(O)cc2)coc2cc(O)ccc12,"100 µg/mL, 2 h",49.8
CC(C)NCC(O)COc1cccc2ccccc12 (stereo not shown),"10 µM, 2 h",200
Oc1cc(O)c2c(c1)O[C@H](c1ccc(O)c(O)c1)[C@H](O)C2,"100 µg/mL, 2 h",5.5
N#Cc1ccc(C[C@H](Nc2nnc(-c3ccc(F)cc3)s2)C(=O)N2CCc3ccccc32)cc1,"100 µM, 2 h",3140
